# TRPC4 PAM = positive allosteric modulators of TRPC4, primary screen, cell-based, mouse TRPC4beta, HEK293 mu-opioid, Fluo-4 calcium. DAMGO EC20, Fluo-4 Ca2+ flux; active compounds read high. 0.42% of 310,000 active. Short transient receptor potential channel 4 (Mus musculus), Q9QUQ5. B-score at 10 µM;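 active = B-score of calcium response area above 5 SD of library B-scores, with initial fluorescence ratio within 5 SD of library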;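 note: B-score of integrated fluorescence ratio over time as area under calcium response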
# TRPC6 activator = mouse TRPC6 channel activators, primary screen, cell-based, HEK293, membrane potential dye; Short transient receptor potential channel 6 (Mus musculus), Q61143; HEK293-TRPC6 membrane potential dye fluorescence; active compounds read high; B-score at 10 µM; 0.13% of 310,000 active;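 active = B-score of the integrated fluorescence ratio above library mean plus 3 SD, and starting fluorescence ratio within library mean plus 5 SD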;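 note: higher score means more depolarization so channel activation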
# Target sequence (Q61143 whole entry, looked up): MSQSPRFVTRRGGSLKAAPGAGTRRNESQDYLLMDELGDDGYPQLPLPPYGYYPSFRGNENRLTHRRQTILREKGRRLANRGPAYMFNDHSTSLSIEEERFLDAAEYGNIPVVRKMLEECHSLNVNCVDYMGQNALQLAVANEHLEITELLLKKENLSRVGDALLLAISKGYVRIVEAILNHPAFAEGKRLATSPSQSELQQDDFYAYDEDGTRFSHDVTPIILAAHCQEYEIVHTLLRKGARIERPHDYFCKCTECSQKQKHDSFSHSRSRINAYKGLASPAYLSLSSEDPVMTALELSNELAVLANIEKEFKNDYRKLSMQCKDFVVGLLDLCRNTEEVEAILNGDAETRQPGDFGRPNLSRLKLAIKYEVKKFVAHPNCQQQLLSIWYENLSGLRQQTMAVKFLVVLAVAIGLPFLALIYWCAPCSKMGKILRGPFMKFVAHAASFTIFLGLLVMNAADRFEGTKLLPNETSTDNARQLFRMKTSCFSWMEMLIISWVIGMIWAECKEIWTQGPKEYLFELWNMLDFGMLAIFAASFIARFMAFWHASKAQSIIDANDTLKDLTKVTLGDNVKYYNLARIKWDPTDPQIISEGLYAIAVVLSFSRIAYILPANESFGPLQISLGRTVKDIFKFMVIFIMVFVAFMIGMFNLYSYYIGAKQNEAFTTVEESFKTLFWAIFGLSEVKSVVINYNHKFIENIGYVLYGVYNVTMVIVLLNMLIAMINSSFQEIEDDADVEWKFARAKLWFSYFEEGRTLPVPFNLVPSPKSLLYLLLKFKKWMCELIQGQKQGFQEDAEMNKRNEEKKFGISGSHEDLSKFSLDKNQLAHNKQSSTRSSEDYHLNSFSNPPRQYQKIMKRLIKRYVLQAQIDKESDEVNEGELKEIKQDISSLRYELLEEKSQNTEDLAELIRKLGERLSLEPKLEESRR
# TRPC4 inh = inhibitors of mouse TRPC4 channel, primary screen, Fluo4 calcium, HEK293 TRPC4beta/mu-opioid cells | DAMGO-evoked Fluo4 calcium flux; active compounds read low | B-score at 10 µM | 0.39% of 300,000 active | AID 2247, 2010;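 active = B-score over 3 SD under the library average, no early fluorescence shift, positive overall ratio signal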
#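 material = TRPC4beta/mu-opioid receptor HEK293 cell line | probe or stimulus = sequential submaximal and maximal DAMGO stimulation | compound dosing = one concentration per compound | measured by = Fluo4 Ca2+ flux fluorescence | evaluation = integrated fluorescence ratio relative to baseline, converted to per-well B score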
# TRPC6 inhibitor = mouse TRPC6 channel inhibitors, primary screen, cell-based, HEK293, membrane potential dye | Short transient receptor potential channel 6 (Mus musculus), Q61143 | ACh-evoked depolarization; active compounds read low | B-score at 10 µM | 1.1% of 310,000 active;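 active = B-score under library mean minus 3 SD, initial fluorescence not abnormally high, positive integrated signal ratio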;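 note: B-score derived from integrated fluorescence ratio over the kinetic read; more negative B-score means stronger inhibition of depolarization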
# TRPC4 act = activators of mouse TRPC4 channel, primary screen, Fluo4 calcium, HEK293 TRPC4beta/mu-opioid cells; Short transient receptor potential channel 4 (Mus musculus), Q9QUQ5; Fluo4 calcium fluorescence; active compounds read high; B-score at 10 µM; 0.49% of 310,000 active;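 active = B-score above 5 SD of library B-scores, and initial fluorescence ratio not above library mean plus 5 SD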;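 note: positive B-score marks a calcium rise read as TRPC4 activation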
#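 Incubation: 45 min room-temperature Fluo4 loading, 110 s read / System: HEK293 cells stably co-expressing mouse TRPC4beta and mu-opioid receptor / Signal: Fluo4 fluorescence, kinetic / Control set: buffer (low) and maximal DAMGO (high) / Measure: integrated baseline-normalised fluorescence ratio, converted to per-well B score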
# TRPC4 sel inh 2 = second check of whether TRPC6 inhibitors also affect mouse TRPC4; shares compounds with TRPC6 inhibitor; HEK293 TRPC4/MOR, membrane potential dye fluorescence; channel activated by saturating DAMGO dose; inhibition, % at 10 µM; 42% of 920 active; AID 2776;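 active = compounds whose fluorescence signal differed from control wells by over 3 SD, either direction, in both duplicate plates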
# TRPC4 spec = mouse TRPC4 modulation by TRPC6 hits, confirmation, selectivity assay for TRPC6 inhibitor project, cell-based, HEK293 TRPC4/mu-opioid, membrane potential dye; AID 2777, 2010; membrane potential fluorescence; 61% of 920 active; shares compounds with TRPC6 inhibitor; activity change, negative = inhibition, % at 10 µM;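 active = rise or fall in signal beyond 3 SD of buffer-only wells in both replicate plates, either sign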;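 note: integrated kinetic ratio of fluorescence range over baseline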
# HEK293 MPD ctr 2-1 = nonspecific membrane potential effects, parental HEK293, confirmation, counter-screen for TRPC6 inhibitor project, cell-based, second counter screen. shares compounds with TRPC6 inhibitor. parental HEK293 membrane potential dye fluorescence; maximal acetylcholine challenge after compound addition. signal change vs control, % at 10 µM. 31% of 920 active;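 active = membrane potential signal moving either way by over 3 SD of the maximum-effect control, in both duplicate plates, meaning non-specific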
# HEK293 MPD ctr-1 = membrane potential modulation in parental HEK293, confirmation, counter-screen for TRPC6 inhibitor project, cell-based | 60% of 920 active | membrane potential signal change, % at 10 µM | shares compounds with TRPC6 inhibitor | AID 2780, 2010 | parental HEK293 membrane potential dye fluorescence;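 active = membrane potential signal shifting up or down by more than 3 SD of buffer-only wells, on both duplicate plates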
# HEK293 MPD ctr-2 = parental HEK293 membrane potential modulation, confirmation, counter-screen for TRPC6 modulator project, cell-based; 51% of 2,400 active; shares compounds with TRPC6 inhibitor; membrane potential dye fluorescence; membrane potential signal change, % at 10 µM;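 active = membrane potential signal moves up or down beyond 5 SD from buffer-only wells, on both duplicate plates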
# HEK293 MPD ctr 2-2 = second counter-screen for TRPC6 modulators: effect in parental HEK293 cells | shares compounds with TRPC6 inhibitor | membrane potential dye fluorescence; after compound, maximal acetylcholine stimulation | inhibition, % at 10 µM | 14% of 2,400 active | AID 488926;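 active = membrane potential signal drops by more than 5 SD from the mean control signal, in both duplicate plates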;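 note: plate controls were acetylcholine ECmax control wells for no effect and buffer only wells for full effect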
# TRPC4/MOR mod = TRPC4 modulation by TRPC6 hit compounds, confirmation, selectivity assay for TRPC6 modulator project, cell-based, HEK293 TRPC4/mu-opioid, membrane potential dye, mouse; shares compounds with TRPC6 inhibitor; membrane potential fluorescence; percent change from control (negative = decrease, positive = increase), % at 10 µM; 69% of 2,400 active;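 active = membrane potential signal moved up or down beyond 5 SD of buffer control wells, in both duplicate plates, actives on both sides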;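 note: plate controls were assay buffer wells for no effect and DAMGO maximal-effect wells for full effect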
# TRPC4/MOR inh 2 = mouse TRPC4 off-target activity of TRPC6 modulators, second screen | shares compounds with TRPC6 inhibitor | HEK293 TRPC4/mu-opioid, membrane potential dye fluorescence; stimulated with maximal-effect DAMGO | inhibition, % at 10 µM | 55% of 2,400 active | AID 488928;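 active = drop in membrane potential signal beyond 5 SD of the control wells in both duplicate plates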;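 note: TRPC4 counter screen for TRPC6 hits run under conditions tuned for TRPC6 not TRPC4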
# TRPC6 inh conf = mouse TRPC6 channel inhibitors, confirmation, HEK293 cells, membrane potential dye, duplicate; shares compounds with TRPC6 inhibitor; ACh-evoked depolarization; inhibition, % at 10 µM; 43% of 3,300 active; AID 488960, 2010;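 active = fluorescence ratio falls more than 5 SD below the full-stimulation control mean, in both duplicate runs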;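 note: integrated fluorescence ratio of peak minus minimum over baseline after agonist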
# TRPC6 act confirm = mouse TRPC6 channel activators, confirmation, HEK293 cells, membrane potential dye, duplicate; shares compounds with TRPC6 inhibitor; HEK293-TRPC6 membrane potential dye fluorescence, FDSS; activation, % at 10 µM; 11% of 2,800 active;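 active = ratio signal rise beyond 5 SD above unstimulated control wells' mean, seen in both duplicate runs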;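 note: plate controls were buffer EC0 wells for no effect and acetylcholine ECmax response for full effect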
# An asterisk follows results filed as active; i = inactive; . = not tested or not shown. Most compounds without a hit are left out; they make up all but 2.3% or so of the library.
SMILES,TRPC4 PAM,TRPC6 activator,TRPC4 inh,TRPC6 inhibitor,TRPC4 act,HEK293 MPD ctr-2,HEK293 MPD ctr 2-2,TRPC4/MOR mod,TRPC4/MOR inh 2,TRPC6 inh conf,TRPC6 act confirm,others
N#C/C(=C\c1ccc(N2CCOCC2)o1)C(=O)NCCc1ccccc1,i,13.7*,i,i,i,774.0%*,135.0%*,129.0%*,i,i,95.5%*,
COc1ccc(CNc2nc3ccccc3n2CCN2CCCCC2)cc1,i,i,i,i,i,.,.,.,.,.,.,
Oc1ccccc1Oc1ncc(Br)c(N2CCOCC2)n1,i,i,i,-7.21*,i,.,.,.,.,i,i,TRPC4 sel inh 2=i;TRPC4 spec=i;HEK293 MPD ctr 2-1=i;HEK293 MPD ctr-1=i
COc1ccc(Cn2c(-c3ccc(Br)cc3)c[n+]3ccccc23)cc1,i,i,i,-12.6*,i,-269.0%*,i,-47.0%*,48.5%*,59.5%*,i,
O=C(CSc1nnc(-c2ccccn2)o1)Nc1ccccc1F,i,i,i,i,i,.,.,.,.,.,.,
CC(=O)c1c(C)[nH]c(C(=O)OCC(=O)N2CC(C)OC(C)C2)c1C (stereo unspecified),i,i,i,i,i,.,.,.,.,.,.,
CCCCNc1nc2sc3c(c2c(=O)n1-c1cccc(Cl)c1)CCN(C)C3,i,i,i,-6.08*,i,i,i,i,57.5%*,i,i,
Cc1cc(N2CCN(C)CC2)nc2ccc(NC(=O)CCC(=O)N3CCN(c4ccc([N+](=O)[O-])cc4)CC3)cc12,i,12.1*,i,i,i,237.0%*,i,44.5%*,i,i,84.5%*,
Cc1c(C)n(CCN(C)C)c2ccc(C(=O)OCCN(C)C)cc12,i,i,i,-7.08*,i,-153.0%*,i,-31.5%*,75.0%*,56.5%*,i,
O=[N+]([O-])c1ccc(SCCc2ccncc2)cc1,i,i,i,i,i,.,.,.,.,.,.,
O=C(c1cc(COc2ccc(F)cc2F)on1)N1CCN(C2CCCC2)C(=O)C1,i,i,i,i,i,.,.,.,.,.,.,
COC(=O)CSc1cccc2c1C(=O)CC2c1ccccc1 (stereo unspecified),i,i,i,-7.69*,i,.,.,.,.,i,.,TRPC4 sel inh 2=i;TRPC4 spec=1.9%*;HEK293 MPD ctr 2-1=i;HEK293 MPD ctr-1=3.3%*
Cc1ccc(C23CC4CC(CC(CN)(C4)C2)C3)cc1,i,i,i,-7.52*,i,.,.,.,.,i,i,TRPC4 sel inh 2=42.0%*;TRPC4 spec=-11.3%*;HEK293 MPD ctr 2-1=i;HEK293 MPD ctr-1=-176.5%*
Oc1ccccc1N=Nc1ccccc1O,i,i,i,i,i,.,.,.,.,.,.,
CC(C)c1cc(-c2n[nH]c(=S)n2Cc2ccccc2)cs1,i,i,i,-15.8*,i,i,i,8.5%*,i,i,i,
COc1ccc(N(C(=O)c2snc(C(N)=O)c2N)C(C(=O)NCc2ccc(F)cc2)c2ccc(C)o2)c(OC)c1 (stereo unspecified),i,i,i,i,i,.,.,.,.,.,.,
CC[n+]1c(/C=C/Nc2ccccc2)oc2ccccc21,i,i,i,-7.33*,i,-169.0%*,76.0%*,-44.0%*,81.5%*,69.0%*,i,
CCc1ccc(NC(=O)C2=CC(c3ccc(OC)c(OC)c3)=NS(=O)(=O)N2C)cc1,i,i,i,-5.74*,i,i,i,-17.5%*,65.5%*,i,i,
NCCOc1ccc(C23CC4CC(CC(C4)C2)C3)cc1,i,i,i,i,i,.,.,.,.,.,.,
CCN(CC)CCCN(C(=O)c1ccccc1F)c1nc(-c2ccc(OC)cc2)cs1,i,i,i,-7.12*,i,.,.,.,.,51.2%*,i,TRPC4 sel inh 2=47.0%*;TRPC4 spec=i;HEK293 MPD ctr 2-1=i;HEK293 MPD ctr-1=-0.1%*
COCCNC(=S)N1CCOCC1,i,i,i,i,i,.,.,.,.,.,.,
Cc1ccc(C)c(N2CCN(c3ccncc3N)CC2)c1,i,i,i,-6.47*,i,i,i,i,52.5%*,i,i,
O=C(COc1cccc(Cl)c1)NNC(=S)Nc1ccccc1,i,i,i,i,i,.,.,.,.,.,.,
CC(C)(C)c1[nH]nc2c1C(C1C=CCCC1)C(C#N)=C(N)O2 (stereo unspecified),i,i,i,i,i,.,.,.,.,.,.,
